From PubChem
Shown are actives, neighbours in structure and some others; about 3.3% of the full set was active somewhere.
Jurkat tox 60K – cytotoxicity toward Jurkat T cells, primary screen, cytotoxicity control, cell-based, Jurkat E6.1, 60K MLSMR library; Jurkat E6.1 viability, ATP luminescence, 48 h; actives 1.2% (n = 56,000); AID 463, 2006; inhibition, % at 4 µM;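 active means inhibition above the mean inhibition of all tested compounds plus 3 SD, cut at about 28% in these data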
HTR1E agonist – 5-HT1E receptor agonists, primary screen, cell-based, HTS | 5-hydroxytryptamine receptor 1E (Homo sapiens), P28566 | CHO 5-HT1E Ga15 NFAT-bla reporter, FRET; 0% DMSO wells, 100% control agonist wells | activation, % at 6 µM | actives 0.69% (n = 65,000) | AID 574, 2007;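 active means activation above a set limit, the screen-wide mean activation plus 3 SD, cut at about 8.5% in these data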;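 further: 100% = positive control agonist at 1 µM giving full maximal response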
Target sequence (P28566 whole entry, looked up): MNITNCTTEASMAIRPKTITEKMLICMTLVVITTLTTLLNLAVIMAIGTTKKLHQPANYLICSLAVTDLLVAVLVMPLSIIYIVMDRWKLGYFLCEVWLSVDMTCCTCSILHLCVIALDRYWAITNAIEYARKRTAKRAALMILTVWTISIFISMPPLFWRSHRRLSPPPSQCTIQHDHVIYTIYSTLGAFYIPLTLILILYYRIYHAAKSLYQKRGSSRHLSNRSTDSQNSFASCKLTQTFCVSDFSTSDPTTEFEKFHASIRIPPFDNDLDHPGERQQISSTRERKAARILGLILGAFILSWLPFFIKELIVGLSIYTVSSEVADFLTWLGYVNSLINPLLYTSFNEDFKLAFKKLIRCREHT
HTR1E antagonist – 5-HT1E receptor antagonists, primary screen, cell-based, HTS; inhibition, % at 6 µM; AID 571, 2007; actives 0.99% (n = 65,000); 5-hydroxytryptamine receptor 1E (Homo sapiens), P28566; CHO 5-HT1E Ga15 NFAT-bla reporter, FRET, antagonist;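 active means inhibition above a set limit, the mean inhibition across every tested compound plus 3 SD, cut at about 29% in these data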;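 further: signal is the 460 over 535 nm emission ratio of beta-lactamase substrate; 0% = agonist plus DMSO wells and 100% = wells without agonist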
HTR1A agonist – human 5-HT1a receptor agonists, primary screen, cell-based, CHO, Ga15 NFAT-bla reporter; 5-hydroxytryptamine receptor 1A (Homo sapiens), P08908; CHO 5-HT1a Ga15 NFAT-bla reporter, FRET ratio; 0% basal, 100% maximal reference agonist; activation, % at 10 µM; actives 0.56% (n = 65,000);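 active means activation above the screen-wide mean activation plus 3 SD, cut at about 19% in these data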;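 further: 0% = DMSO wells and 100% = 5-CT at EC100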
5-HT1A blocker – human 5-HT1a receptor antagonists, primary screen, cell-based, CHO, Ga15 NFAT-bla reporter | 5-hydroxytryptamine receptor 1A (Homo sapiens), P08908 | CHO 5-HT1a Ga15 NFAT-bla reporter, antagonist mode | inhibition, % at 10 µM | actives 0.68% (n = 62,000) | AID 612, 2007;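 active means inhibition above the mean of all tested compounds plus 3 SD, cut at about 43% in these data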;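 further: receptor stimulated by 5-CT agonist at 100 nM near EC80; beta-lactamase reporter measured by ratiometric fluorescence of a cleavable substrate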
HEK293 NFkB inh – inhibitors of PMA/ionomycin-induced NF-kB reporter, primary screen, antigen receptor NF-kB inhibitor project, cell-based, HEK-293 luciferase reporter, luminescence; HEK-293 NF-kB luciferase reporter; inhibition, % at 3 µM; actives 0.21% (n = 62,000); AID 465, 2006;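 active means inhibition above the mean of all tested compounds plus 3 SD, cut at about 40% in these data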;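 further: 0% = stimulated DMSO wells and 100% = 10 µM reference inhibitor 5653914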
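System – HEK-293 cells with stable firefly luciferase reporter driven by four HIV NF-kB elements · Doses – one dose, 3 µM · Schedule – 1 h compound pre-incubation, 16 h PMA/ionomycin at 37 °C · Technique – luminescence from luciferase substrate reagent · Measure – percent inhibition normalized per plate to DMSO and reference-inhibitor controls · Replicates – tested once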
* = called active by the depositor.

O=C(C1CCC(N2C(=O)C3CC=CCC3C2=O)CC1)N1CCCCC1 (configuration not stated) was read as Jurkat tox 60K 5, HTR1E agonist -1, HTR1E antagonist -2, HTR1A agonist 0, 5-HT1A blocker -11 and HEK293 NFkB inh 10.
Cc1ccc2c(c1)-c1c(cnn1CC(=O)Nc1ccccc1N1CCN(C)CC1)CO2 was read as Jurkat tox 60K 2, HTR1E agonist 0, HTR1E antagonist 9, HTR1A agonist 0, 5-HT1A blocker 10 and HEK293 NFkB inh 15.
For CCOC(=O)N1CCC(N2Cc3cccc(C(=O)O)c3C2=O)CC1 the results were Jurkat tox 60K -2, HTR1E agonist 0, HTR1E antagonist -6, HTR1A agonist 83*, 5-HT1A blocker -2 and HEK293 NFkB inh 7.
For CCCCn1c(NC(=O)c2ccc(F)cc2)c(C#N)c2nc3ccccc3nc21 the results were Jurkat tox 60K 5, HTR1E agonist 9.1*, HTR1E antagonist -3, HTR1A agonist 29*, 5-HT1A blocker 5 and HEK293 NFkB inh 10.
Screening CCC(c1nnnn1Cc1ccc2c(c1)OCO2)N1CCN(c2ccc(F)cc2)CC1 (configuration not stated) returned Jurkat tox 60K 7, HTR1E agonist -1, HTR1E antagonist 8, HTR1A agonist -2, 5-HT1A blocker 44* and HEK293 NFkB inh 6.
COc1ccc(OC)c(NC(=O)CN(c2ccc(C)cc2)S(=O)(=O)c2c(C)noc2C)c1 was read as Jurkat tox 60K 1, HTR1E agonist 2, HTR1E antagonist 2, HTR1A agonist 3, 5-HT1A blocker 22 and HEK293 NFkB inh 5.
For CCN(CC)S(=O)(=O)c1ccc2c(c1)nc(SCc1nc3ccsc3c(=O)[nH]1)n2CC the results were Jurkat tox 60K 6, HTR1E agonist 0, HTR1E antagonist 3, HTR1A agonist 5, 5-HT1A blocker -5 and HEK293 NFkB inh 3.
For C=CCn1c(SCc2c(C)noc2C)nc2cc(C(=O)O)ccc2c1=O the results were Jurkat tox 60K 69*, HTR1E agonist 0, HTR1E antagonist -2, HTR1A agonist -3, 5-HT1A blocker -7 and HEK293 NFkB inh 30.
Screening CC(C)(CSc1nncn1N)NS(=O)(=O)c1ccc(Cl)cc1 returned Jurkat tox 60K -2, HTR1E agonist -1, HTR1E antagonist 4, HTR1A agonist 1, 5-HT1A blocker -8 and HEK293 NFkB inh 4.
`COc1ccc(C2=NOC(C(=O)Nc3cc(Br)ccc3O)C2)cc1OC` (configuration not stated) gave Jurkat tox 60K 1, HTR1E agonist 1, HTR1E antagonist 37*, HTR1A agonist 2, 5-HT1A blocker 10 and HEK293 NFkB inh -20.
`COc1cccc(-c2nnc(Nc3nc4c(F)cccc4s3)o2)c1` gave Jurkat tox 60K 8, HTR1E agonist 0, HTR1E antagonist -5, HTR1A agonist -1, 5-HT1A blocker 12 and HEK293 NFkB inh -36.
Screening COc1ccc(-c2nnc3n2N=C(c2ccccc2)CS3)cc1OC returned Jurkat tox 60K -4, HTR1E agonist 0, HTR1E antagonist 12, HTR1A agonist -2, 5-HT1A blocker 9 and HEK293 NFkB inh 6.
`COc1ccc(C2=NOC(C(=O)NCc3ccc(F)cc3)C2)cc1` (configuration not stated) gave Jurkat tox 60K 12, HTR1E agonist 0, HTR1E antagonist 56*, HTR1A agonist -2, 5-HT1A blocker 40 and HEK293 NFkB inh 12.
For COc1ccccc1-n1c(=O)oc2ccc(Cl)cc2c1=O the results were Jurkat tox 60K 19, HTR1E agonist 0, HTR1E antagonist 9, HTR1A agonist 0, 5-HT1A blocker 0 and HEK293 NFkB inh -19.
For CCCNc1nc2c(c(=O)n(C)c(=O)n2C)n1CCC(C)C the results were Jurkat tox 60K 33*, HTR1E agonist 0, HTR1E antagonist 7, HTR1A agonist 0, 5-HT1A blocker 2 and HEK293 NFkB inh 26.
